In the library only some 3% were active in any assay of this set; here they are far more common.
MPTP inh = mitochondrial permeability transition pore inhibitors, primary screen, biochemical, isolated mouse mitochondria, absorbance. AID 602449, 2012. inhibition, % at 10 µM. 1.4% of 360,000 active. Ca2+ swelling absorbance, 30 min;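 active = inhibition of 50% or more, scaled per plate between neutral and stimulator controls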;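 note: 0% = DMSO wells given calcium and 100% = 1 mM EGTA wells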
hiPSC survival = enhancers of single-cell hiPSC survival, primary screen, ATPlite luminescence; 100% = ROCK inhibitor wells, 0% = DMSO; survival enhancement, % at 20 µM; 0.044% of 360,000 active; in the data active = survival enhancement above about 18%;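 note: cells exposed to compounds for 16 hours before the ATP read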
Apaf1 inhib = inhibitors of human Apaf-1 apoptosome, primary screen, biochemical, DEVD-Rh110 fluorescence, uHTS | reconstituted apoptosome caspase-3 activity | 0.71% of 330,000 active | AID 489030, 2010 | inhibition, % at 20 µM; active = inhibition of at least 40% at 20 µM;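 note: plate controls were DMSO wells for no effect and DEVD-CHO caspase inhibitor wells for full effect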
Target sequence (O14727 whole entry, looked up): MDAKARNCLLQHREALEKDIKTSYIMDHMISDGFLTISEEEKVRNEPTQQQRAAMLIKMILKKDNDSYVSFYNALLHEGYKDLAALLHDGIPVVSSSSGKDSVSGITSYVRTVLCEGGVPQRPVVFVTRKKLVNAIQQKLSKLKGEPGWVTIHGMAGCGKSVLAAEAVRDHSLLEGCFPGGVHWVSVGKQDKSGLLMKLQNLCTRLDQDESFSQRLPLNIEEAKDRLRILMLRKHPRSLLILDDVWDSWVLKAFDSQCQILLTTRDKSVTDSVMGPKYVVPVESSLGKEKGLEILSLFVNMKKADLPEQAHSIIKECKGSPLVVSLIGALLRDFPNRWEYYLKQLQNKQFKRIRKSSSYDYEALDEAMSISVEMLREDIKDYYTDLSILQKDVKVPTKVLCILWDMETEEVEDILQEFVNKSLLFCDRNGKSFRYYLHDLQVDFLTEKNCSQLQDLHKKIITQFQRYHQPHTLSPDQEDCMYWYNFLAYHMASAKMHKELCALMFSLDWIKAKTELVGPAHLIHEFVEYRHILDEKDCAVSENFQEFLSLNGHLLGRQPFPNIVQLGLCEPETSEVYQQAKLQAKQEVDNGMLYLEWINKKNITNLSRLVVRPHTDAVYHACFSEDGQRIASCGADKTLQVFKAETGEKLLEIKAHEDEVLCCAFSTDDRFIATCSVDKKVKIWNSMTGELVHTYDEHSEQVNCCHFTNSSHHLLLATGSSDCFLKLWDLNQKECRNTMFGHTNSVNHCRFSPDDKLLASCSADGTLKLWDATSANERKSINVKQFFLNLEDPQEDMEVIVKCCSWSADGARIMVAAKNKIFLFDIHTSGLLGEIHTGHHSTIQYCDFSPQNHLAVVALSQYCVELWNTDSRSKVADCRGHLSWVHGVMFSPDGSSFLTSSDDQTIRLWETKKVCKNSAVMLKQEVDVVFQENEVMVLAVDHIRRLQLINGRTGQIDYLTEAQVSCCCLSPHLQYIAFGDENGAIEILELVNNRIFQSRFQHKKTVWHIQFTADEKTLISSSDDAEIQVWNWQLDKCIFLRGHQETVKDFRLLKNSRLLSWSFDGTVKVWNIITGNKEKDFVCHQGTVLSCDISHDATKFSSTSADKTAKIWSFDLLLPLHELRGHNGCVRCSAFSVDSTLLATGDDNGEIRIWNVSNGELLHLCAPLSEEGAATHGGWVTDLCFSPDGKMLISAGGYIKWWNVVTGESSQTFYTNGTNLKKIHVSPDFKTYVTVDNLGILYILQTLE
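System – cell-free apoptosome with Apaf-1, procaspase-3 and caspase-9 · Buffer or medium – pH 7.5 Hepes buffer with CHAPS, BSA, DTT · Also added – cytochrome c with DEVD-Rh110 · Times – 30 min compound preincubation, 50 min activation, room temperature · Technique – Rh110 fluorescence intensity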
MIN6 prolif-1 = inducers of MIN6 beta-cell proliferation, primary screen, ATP luminescence, uHTS. MIN6 cells proliferation, ATPlite luminescence, 48 h; cells starved in 0.2% serum; 100% = growth in 10% serum. proliferation, % at 10 µM. 0.29% of 330,000 active. AID 2380, 2010;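 active = compounds whose signal lies at least 3.5 SD above the mean of all wells on their plate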;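 note: 0% = DMSO-treated cells in low-serum medium and 100% = 10% serum control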
UBC13 polyUb = UBC13 polyubiquitin chain formation inhibitors, primary screen, biochemical, TR-FRET, uHTS; Ubiquitin-conjugating enzyme E2 N (Homo sapiens), P61088; inhibition, % at 20 µM; 0.47% of 330,000 active; in the data active = inhibition above about 45%, passing the limit was not always enough
Exocytosis inh = LAMP-1 surface exposure blockers, TALL-104 cells – cell-based, flow cytometry, MLPCN library, primary screen; 0.66% of 360,000 active; inhibition, % at 10 µM; TALL-104 LAMP-1 surface exposure; cells stimulated with thapsigargin and PMA;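 active = inhibition above about 55%, limit read from the data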
MIN6 prolif-2 = inducers of beta-cell proliferation in MIN6, confirmation, MIN6 cells, mouse; shares compounds with MIN6 prolif-1; ATPlite luminescence, 48 h; cells kept in 0.2% serum; scaled between 0.2% and 10% serum; proliferation increase, % at 50 µM; 920 tested, under 10 active; AID 463095, 2010;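 active = proliferation increase above 40% at any of the four tested concentrations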
Starred values were filed as active, the others as inactive; x = no result given.

SMILES	MPTP inh	hiPSC survival	Apaf1 inhib	MIN6 prolif-1	UBC13 polyUb	Exocytosis inh	MIN6 prolif-2
O=C(CSc1n[nH]c(=O)n1-c1ccc2c(c1)OCCO2)Nc1ccccc1	-0.5	-0.5	4.4	4.9*	-10.7	-1.2	0.1
COc1cc([N+](=O)[O-])ccc1NC(=O)c1cccc(NC(=O)C(C)C)c1	6.2	1.0	-1.1	7.8*	-28.2	0.4	-3.2
O=C(c1ccc(-n2ccnc2)cc1)N1CCCC(CO)(Cc2cccc(Cl)c2)C1 (configuration not stated)	-0.1	-0.1	5.5	16.0*	5.2	-3.3	-1.0
CCCS(=O)(=O)NC(=O)C1(C)CCCN(C(=O)c2c(C)noc2C)C1 (configuration not stated)	1.1	4.0	x	x	x	-0.4	x
O=C(CCN1C(=O)COc2ccccc21)NCCN1CCN(c2ccccc2F)CC1	-0.9	2.5	-16.3	6.7*	1.4	-2.0	-2.1
Cc1ccc(-n2nnnc2CNC(=O)C2CC(=O)N(c3ccc(F)cc3)C2)cc1C (configuration not stated)	-0.6	-0.3	6.7	12.4*	-3.3	-4.3	0.8
CCc1cccc(CC)c1N(COC)C(=O)Cn1nnc2ccccc21	1.2	0.0	2.0	9.7*	0.9	1.6	-3.0
Cc1ccc(-n2c(C)c([N+](=O)[O-])c3ccc(O)cc32)cc1	x	x	-10.0	7.7*	-8.4	x	-5.9
C=CC(=O)N(CCC)C(c1ccccc1)c1ccccc1OC (configuration not stated)	0.6	-0.1	18.7	1.6	9.0	-7.3	x
O=C(CSCc1c(Cl)cccc1Cl)NCc1ccco1	2.7	3.2	4.1	9.2*	4.7	-1.2	-3.2
COC(=O)c1ccc(CNC(=O)c2coc3ccccc3c2=O)cc1	0.9	0.2	0.3	-0.6	4.5	-2.7	x
CNc1nc(Oc2ccc(=O)n(C)n2)nc(N2CCOCC2)n1	0.2	2.8	2.0	10.8*	8.4	11.4	-1.6
COc1ccc(-n2c(C)c(C(C)=O)c3cc(OC(C)=O)ccc32)cc1	-0.3	-0.7	7.4	5.3*	5.6	-6.7	-4.7
CCOC(=O)c1ccccc1NC(=O)c1cccs1	2.3	0.1	2.7	7.4*	10.0	-1.8	3.9
COc1cccc(C2c3cc4c(cc3OC(N3CCOCC3)C2C)OCO4)c1O (configuration not stated)	0.6	0.5	x	x	x	0.8	x
Cc1cc(=O)n(Cc2ccccc2)c2ccccc12	0.6	-0.4	1.1	9.2*	4.6	-5.3	3.2
CCN(CC)CCNC(=O)c1cn(-c2ccccc2)nc1-c1cccs1	-0.2	6.3	1.0	-1.2	9.3	2.0	x
COc1ccc(OCC(O)CN2CCC(CN3C(=O)c4cccc5cccc(c45)C3=O)CC2)cc1 (configuration not stated)	18.7	1.5	17.3	-3.9	30.4	7.2	x
CCN(c1ccccc1)S(=O)(=O)c1ccc(Oc2ccc(C(C)=O)cc2OC)nc1	1.0	-2.6	2.5	-1.1	-2.3	-0.6	x
c1ccc(OCCNc2nc(NCC3CC3)nc3ccsc23)cc1	7.6	-1.1	x	x	x	-2.0	x
CCC(=O)N1CCC1(C)C(=O)Nc1ccc2nc(C)ccc2c1 (configuration not stated)	-0.3	-1.8	x	x	x	4.5	x
Cc1ccc(NCCC(=O)c2cccc([N+](=O)[O-])c2)c(C)c1	-0.4	-1.6	-1.3	-5.5	-7.4	22.4	x
O=S(=O)(c1ccc(Oc2ccc(F)c(Cl)c2)nc1)N1CCOCC1	-1.6	-0.2	-30.8	12.6*	-3.4	5.7	-1.8
Cc1ccc(C(c2sc3ncnn3c2O)N2CCC(C)CC2)cc1 (configuration not stated)	1.0	-1.6	-1.8	11.6*	6.3	4.2	-2.2
CN(C)S(=O)(=O)c1ccc(N2CCCC2)c(C(=O)NNC(=O)c2ccc(F)cc2)c1	-0.4	-0.6	15.8	0.5	-2.6	4.4	x
SMILES	MPTP inh	hiPSC survival	Apaf1 inhib	MIN6 prolif-1	UBC13 polyUb	Exocytosis inh	MIN6 prolif-2
O=C(NCc1ccco1)c1cc2nc(-c3cccs3)cc(C(F)(F)F)n2n1	0.1	0.3	-4.8	7.8*	-2.7	1.2	4.8
OC(CNCCc1ccccc1)COc1ccc(OCC(O)CNCCc2ccccc2)cc1 (configuration not stated)	-4.4	-0.5	28.2	-4.0	14.8	-1.4	x
Cc1ccc(NC(=O)c2cc(S(=O)(=O)N3CCOCC3)cn2C)cc1F	0.0	-1.7	-6.9	0.5	5.8	-3.4	x
COc1ccccc1CNC(=O)CN1C(=O)NC(Cc2ccccc2)(c2ccccc2)C1=O (configuration not stated)	1.2	1.5	8.8	-3.4	7.0	-2.0	x
O=C(NCCC1CCCCN1S(=O)(=O)c1ccccc1)C(=O)NC1CC1 (configuration not stated)	-0.4	-0.4	-3.1	11.9*	3.3	-1.5	-1.3
CCOC(=O)C1(CC)NC(c2cccc(F)c2)C2C(=O)N(CC)C(=O)C21 (configuration not stated)	-0.1	0.1	-3.3	7.2*	3.2	0.5	3.9
CSc1cccc(NC(=O)C(=O)NCc2ccccc2)c1	1.3	0.3	-25.7	-4.7	-4.7	-9.7	x
Cc1ccc(-c2nn3c(C)nnc3s2)cc1NC(=O)COc1ccc(Cl)cc1	-1.5	-1.7	8.8	10.0*	11.3	14.8	-1.5
Cc1nc2c(-c3ccccc3)c(C)nn2c(C)c1CCC(=O)NCc1ccco1	-1.0	1.1	10.5	-2.8	-7.7	4.7	x
O=C(Nc1ccc(CN2CCOCC2)cc1)c1ccc(-c2cccc(Cl)c2)o1	0.3	1.9	-19.4	-4.8	9.9	1.0	x
COc1ccc(/C=C/C(=O)C(C)(C)C)cc1OC	0.5	0.0	1.2	6.6*	2.3	-13.6	0.9
CCC(Cc1ccccc1)NC(=O)Cn1cccc1C(=O)c1ccccc1 (configuration not stated)	0.8	1.2	12.4	16.2*	7.5	-14.9	-5.5
CCOC(=O)c1c(CCl)nc2ccccc2c1-c1ccccc1	3.1	-0.5	-10.3	-6.1	5.0	0.2	x
c1ccc(-c2oc3ncnc(NCCCn4ccnc4)c3c2-c2ccccc2)cc1	0.3	-1.2	31.1	-4.0	16.8	40.0	x
O=C(c1cnsn1)N1CCC(CO)(Cc2cccc(F)c2)CC1	1.0	-0.3	-11.9	8.2*	-2.7	2.7	-0.8
COc1ccc2[nH]c(C)c(-c3csc(N)n3)c2c1	0.4	-0.5	-6.7	-2.3	-0.9	-7.0	x
Cc1cccc(NC(=O)C2CCN(C(=O)[C@@H]3Cc4ccccc4CN3)CC2)c1	-0.6	0.3	2.6	5.2*	1.0	11.5	-4.5

Assay outcomes: PubChem BioAssay, several laboratories
